In ChEMBL document CHEMBL4118265, “A cascade synthesis, in vitro cholinesterases inhibitory activity and docking studies of novel Tacrine-pyranopyrazole derivatives” (Bioorg Med Chem Lett, 2018):

Tests used:
Acetylcholinesterase = Acetylcholinesterase (Electrophorus electricus, UniProt O42275); experiment: Inhibition of electric eel AChE using acetylthiocholine iodide as substrate preincubated for 15 mins followed by substrate addition measured every 5 mins for 15 mins by spectrophotometric method
Cholinesterase = Cholinesterase (Equus caballus, UniProt P81908); experiment: Inhibition of horse serum BChE using butyrylthiocholine chloride as substrate preincubated for 15 mins followed by substrate addition measured every 5 mins for 15 mins by spectrophotometric method
Summary of the method: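 BChE (6.85 x10-3 U) in 100 mM sodium phosphate pH 8.0 was preincubated 15 min at 25 °C with compound at several concentrations in methanol. DTNB (0.5 mM) and butyrylthiocholine chloride (0.2 mM) were then added. A412 read every 5 min for 15 min. IC50 derived from percent inhibition versus a methanol blank; mean ± SD of triplicates.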

[1] = Selectivity ratio of IC50 for horse serum BChE to IC50 for electric eel AChE
[2] = molecular target: Cholinesterase (Equus caballus) (UniProt P81908); experiment: Inhibition of horse serum BChE at 0.391 ug using butyrylthiocholine chloride as substrate preincubated for 15 mins followed by substrate addition measured every 5 mins for 15 mins by spectrophotometric method relative to control
Summary of the method: (§1)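 Ellman colorimetric assay. Compound in methanol (10 µl) was mixed with 150 µl 100 mM sodium phosphate pH 8.0 and BChE (6.85 x10-3 U) and held 15 min at 25 °C. DTNB (0.5 mM) was added, then butyrylthiocholine chloride (0.2 mM) to start the reaction. A412 read every 5 min for 15 min, in triplicate. Percent inhibition = (E−S)/E×100 against a methanol blank.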

[3] = molecular target: Cholinesterase (Equus caballus) (UniProt P81908); experiment: Inhibition of horse serum BChE at 0.781 ug using butyrylthiocholine chloride as substrate preincubated for 15 mins followed by substrate addition measured every 5 mins for 15 mins by spectrophotometric method relative to control; summary of the method: as §1
[4] = molecular target: Cholinesterase (Equus caballus) (UniProt P81908); experiment: Inhibition of horse serum BChE at 1.563 ug using butyrylthiocholine chloride as substrate preincubated for 15 mins followed by substrate addition measured every 5 mins for 15 mins by spectrophotometric method relative to control; summary of the method: as §1
[5] = molecular target: Cholinesterase (Equus caballus) (UniProt P81908); experiment: Inhibition of horse serum BChE at 3.125 ug using butyrylthiocholine chloride as substrate preincubated for 15 mins followed by substrate addition measured every 5 mins for 15 mins by spectrophotometric method relative to control; summary of the method: as §1
[6] = molecular target: Cholinesterase (Equus caballus) (UniProt P81908); experiment: Inhibition of horse serum BChE at 6.25 ug using butyrylthiocholine chloride as substrate preincubated for 15 mins followed by substrate addition measured every 5 mins for 15 mins by spectrophotometric method relative to control; summary of the method: as §1
[7] = molecular target: Cholinesterase (Equus caballus) (UniProt P81908); experiment: Inhibition of horse serum BChE at 12.5 ug using butyrylthiocholine chloride as substrate preincubated for 15 mins followed by substrate addition measured every 5 mins for 15 mins by spectrophotometric method relative to control
Summary of the method: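 Ellman colorimetric assay. DTNB (0.5 mM) was added, then butyrylthiocholine chloride (0.2 mM) to start the reaction. A412 read every 5 min for 15 min, in triplicate. Percent inhibition = (E−S)/E×100 against a methanol blank.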

[8] = molecular target: Cholinesterase (Equus caballus) (UniProt P81908); experiment: Inhibition of horse serum BChE at 25 ug using butyrylthiocholine chloride as substrate preincubated for 15 mins followed by substrate addition measured every 5 mins for 15 mins by spectrophotometric method relative to control; summary of the method: as §1
[9] = molecular target: Acetylcholinesterase (Electrophorus electricus) (UniProt O42275); experiment: Inhibition of electric eel AChE at 0.006 ug using acetylthiocholine iodide as substrate preincubated for 15 mins followed by substrate addition measured every 5 mins for 15 mins by spectrophotometric method relative to control
Summary of the method: as §1, with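 “AChE (5.32” for “BChE (6.85”, “acetylthiocholine iodide (0.71” for “butyrylthiocholine chloride (0.2”, “Thiolate formation” for “A412”, “read at 412 nm” for “read”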

[10] = molecular target: Acetylcholinesterase (Electrophorus electricus) (UniProt O42275); experiment: Inhibition of electric eel AChE at 0.012 ug using acetylthiocholine iodide as substrate preincubated for 15 mins followed by substrate addition measured every 5 mins for 15 mins by spectrophotometric method relative to control
Summary of the method: as §1, with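 “AChE (5.32” for “BChE (6.85”, “acetylthiocholine iodide (0.71” for “butyrylthiocholine chloride (0.2”, “Thiolate formation” for “A412”, “read at 412 nm” for “read”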

Chain of Acetylcholinesterase (Electrophorus electricus) (O42275 24-633 limits assumed): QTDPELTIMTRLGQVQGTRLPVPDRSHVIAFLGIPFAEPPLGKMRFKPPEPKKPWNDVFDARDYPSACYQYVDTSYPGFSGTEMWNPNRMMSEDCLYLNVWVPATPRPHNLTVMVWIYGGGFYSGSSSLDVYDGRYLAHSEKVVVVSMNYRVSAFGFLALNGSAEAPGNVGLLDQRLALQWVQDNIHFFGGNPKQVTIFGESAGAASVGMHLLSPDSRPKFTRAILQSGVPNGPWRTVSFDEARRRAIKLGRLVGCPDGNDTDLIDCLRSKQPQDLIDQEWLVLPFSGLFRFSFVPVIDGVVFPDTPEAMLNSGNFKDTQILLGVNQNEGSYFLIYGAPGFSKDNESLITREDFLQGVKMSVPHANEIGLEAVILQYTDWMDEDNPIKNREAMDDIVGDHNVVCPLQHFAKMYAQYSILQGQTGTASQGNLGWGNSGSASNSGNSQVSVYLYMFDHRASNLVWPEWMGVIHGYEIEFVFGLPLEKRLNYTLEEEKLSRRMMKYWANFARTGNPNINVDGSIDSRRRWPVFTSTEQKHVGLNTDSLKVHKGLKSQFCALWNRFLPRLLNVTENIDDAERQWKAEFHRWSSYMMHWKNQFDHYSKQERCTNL
Chain of Acetylcholinesterase (O42275 whole entry): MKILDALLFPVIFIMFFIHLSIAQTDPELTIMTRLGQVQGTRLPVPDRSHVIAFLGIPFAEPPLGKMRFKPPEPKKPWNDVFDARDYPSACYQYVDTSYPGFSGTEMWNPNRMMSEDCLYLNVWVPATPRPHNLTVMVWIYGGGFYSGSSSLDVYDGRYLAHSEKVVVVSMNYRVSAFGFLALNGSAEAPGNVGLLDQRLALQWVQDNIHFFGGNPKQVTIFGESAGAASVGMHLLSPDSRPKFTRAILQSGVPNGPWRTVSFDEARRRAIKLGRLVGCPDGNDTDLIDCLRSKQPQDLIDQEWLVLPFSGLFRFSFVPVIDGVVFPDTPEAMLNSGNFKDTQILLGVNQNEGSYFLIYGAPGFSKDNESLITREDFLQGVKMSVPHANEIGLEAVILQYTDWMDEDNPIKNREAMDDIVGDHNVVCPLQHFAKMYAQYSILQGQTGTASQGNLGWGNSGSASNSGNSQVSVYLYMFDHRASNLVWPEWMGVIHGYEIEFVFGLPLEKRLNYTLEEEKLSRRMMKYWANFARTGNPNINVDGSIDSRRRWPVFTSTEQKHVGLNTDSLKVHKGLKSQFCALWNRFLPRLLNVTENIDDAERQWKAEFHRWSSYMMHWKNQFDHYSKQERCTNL
Chain of Cholinesterase (Equus caballus) (P81908 whole entry): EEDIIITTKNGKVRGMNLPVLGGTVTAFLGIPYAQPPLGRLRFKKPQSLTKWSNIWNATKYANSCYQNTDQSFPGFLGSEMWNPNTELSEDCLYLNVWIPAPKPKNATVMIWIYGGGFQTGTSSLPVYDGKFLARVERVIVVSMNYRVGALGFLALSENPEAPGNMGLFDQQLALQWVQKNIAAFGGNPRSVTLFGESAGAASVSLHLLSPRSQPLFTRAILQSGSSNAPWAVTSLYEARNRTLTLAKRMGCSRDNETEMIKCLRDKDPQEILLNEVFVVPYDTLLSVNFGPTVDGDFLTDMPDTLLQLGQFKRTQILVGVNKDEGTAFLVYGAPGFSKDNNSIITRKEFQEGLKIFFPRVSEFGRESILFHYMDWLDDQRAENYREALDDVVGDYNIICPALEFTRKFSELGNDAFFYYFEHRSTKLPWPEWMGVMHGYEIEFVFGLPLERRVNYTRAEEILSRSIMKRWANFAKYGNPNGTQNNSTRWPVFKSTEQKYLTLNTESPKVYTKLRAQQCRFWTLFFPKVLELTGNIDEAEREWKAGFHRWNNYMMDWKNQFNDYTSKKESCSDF
Chain of Cholinesterase (P81908 whole entry): as above

Row | SMILES | IC50 (Acetylcholinesterase) [µM] | IC50 (Cholinesterase) [µM] | Ratio IC50 [1] | inhibition [2] [%] | inhibition [3] [%] | inhibition [4] [%] | inhibition [5] [%] | inhibition [6] [%] | inhibition [7] [%] | inhibition [8] [%] | inhibition [9] [%] | inhibition [10] [%]
1 | Cc1[nH]nc2c1C(c1cc([N+](=O)[O-])ccc1Cl)c1c(nc3c(c1N)CCCC3)O2 (stereo not given) | 1.04 | 2.5 | 2.4 | 5.53 | 10.2 | 13.9 | 21.6 | 35.6 | 54.2 | 71.9 | – | –
2 | Cc1[nH]nc2c1C(c1ccc(Br)cc1)c1c(nc3c(c1N)CCCC3)O2 (stereo not given) | 1.8 | 11.6 | 6.47 | 13.1 | 17.4 | 37.9 | 43.1 | 58.5 | 60.5 | 69.9 | – | –
3 | Cc1[nH]nc2c1C(c1c(Cl)cccc1[N+](=O)[O-])c1c(nc3c(c1N)CCCC3)O2 (stereo not given) | 1.77 | 1.84 | 1.04 | 37.6 | 52.1 | 66.2 | 85.3 | 86.5 | 94.3 | 98.7 | – | –
4 | COc1ccc2ccccc2c1C1c2c(n[nH]c2C)Oc2nc3c(c(N)c21)CCCC3 (stereo not given) | 0.13 | 11.3 | 87.3 | 2.86 | 7.31 | 25.1 | 47.9 | 51.9 | 63 | 70 | 12.6 | 16.1
5 | Cc1ccc(C2c3c(n[nH]c3C)Oc3nc4c(c(N)c32)CCCC4)c(C)c1 (stereo not given) | 0.29 | 39 | 135 | – | – | – | 13.3 | 44.8 | 49.7 | 51.9 | – | –
6 | Cc1[nH]nc2c1C(c1ccc(Cl)cc1)c1c(nc3c(c1N)CCCC3)O2 (stereo not given) | 1.66 | > 68.2 | > 41 | 20.8 | 23 | 23.4 | 27.9 | 31.7 | 45.8 | 46.9 | – | –
7 | COc1ccc(C2c3c(n[nH]c3C)Oc3nc4c(c(N)c32)CCCC4)c(OC)c1 (stereo not given) | 0.26 | 31.1 | 120 | – | 17.8 | 37.1 | 43 | 55.8 | 62.8 | 80.8 | – | –
8 | Cc1[nH]nc2c1C(c1ccc(-c3ccccc3)cc1)c1c(nc3c(c1N)CCCC3)O2 (stereo not given) | 0.044 | > 61.2 | > 1390 | – | – | – | – | 11.8 | 14.1 | 20.6 | 34.4 | 43
9 | Cc1[nH]nc2c1C(c1ccccc1)c1c(nc3c(c1N)CCCC3)O2 (stereo not given) | 1.23 | 36 | 29.3 | 5.38 | 10.7 | 13.6 | 23.9 | 30.7 | 52.5 | 72.9 | – | –
10 | Cc1[nH]nc2c1C(c1cccnc1)c1c(nc3c(c1N)CCCC3)O2 (stereo not given) | 0.33 | 4.26 | 12.9 | 18.2 | 41.6 | 53.9 | 57.1 | 72 | 74.2 | 84.8 | 6.61 | 13.1
11 | CSc1ccc(C2c3c(n[nH]c3C)Oc3nc4c(c(N)c32)CCCC4)cc1 (stereo not given) | 0.058 | > 66 | > 1140 | 0.11 | 10.1 | 23.7 | 31 | 36.6 | 44.5 | 46.7 | 30.4 | 36.9
12 | COc1ccc2c3c1O[C@H]1C[C@@H](O)C=C[C@@]31CCN(C)C2 | – | – | – | 11.1 | 21 | 55.2 | 63.9 | – | – | 97 | – | –
13 | Cc1[nH]nc2c1C(c1ccc([N+](=O)[O-])cc1)c1c(nc3c(c1N)CCCC3)O2 (stereo not given) | 5.8 | 2.73 | 0.47 | 24.9 | 37.9 | 66.8 | 75.1 | 90.3 | 92.6 | 93.2 | – | –
